Calls of active or inactive are those of the source. The calls are words filed in the database; no cut-off is given here.
Tests used:
D(3) dopamine receptor = D(3) dopamine receptor (Rattus norvegicus, UniProt P19020); test: In vitro binding affinity against cloned mammalian Dopamine receptor D3 expressed in CHO cells by, using [3H]-spiperone as radioligand; assay type: cell-based; settings: read-out: Ki
[1] = molecular target: T1, 5-hydroxytryptamine receptor 1B (Homo sapiens, UniProt P28222); test: In vitro binding affinity against cloned mammalian 5-hydroxytryptamine 1D receptor beta expressed in CHO cells, by using [3H]5-HT as radioligand; assay type: cell-based
T1 sequence (P28222 whole entry): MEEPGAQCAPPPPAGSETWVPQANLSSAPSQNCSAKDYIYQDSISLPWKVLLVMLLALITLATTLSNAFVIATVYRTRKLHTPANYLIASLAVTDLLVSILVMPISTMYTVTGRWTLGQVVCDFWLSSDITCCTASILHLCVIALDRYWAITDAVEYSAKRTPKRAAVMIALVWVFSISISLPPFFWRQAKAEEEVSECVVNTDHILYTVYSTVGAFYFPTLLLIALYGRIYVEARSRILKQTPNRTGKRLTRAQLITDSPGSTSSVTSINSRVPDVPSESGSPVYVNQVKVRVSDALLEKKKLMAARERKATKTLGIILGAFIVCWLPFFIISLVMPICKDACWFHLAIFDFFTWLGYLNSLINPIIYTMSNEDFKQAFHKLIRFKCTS
Outline: (§1)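 Membranes from CHO cells stably expressing the cloned receptor, made by mechanical disruption in ice-cold Tris/EDTA/EGTA pH 7.4 and differential centrifugation. [3H]serotonin at 1.7 nM in 50 mM Tris, 5 mM MgCl2, 0.1% ascorbic acid, pH 7.4. 11 drug concentrations in duplicate, 1 h at room temperature protected from light, then filtration. Excess serotonin defines nonspecific binding. One-site IC50 fit, Ki by Cheng-Prusoff.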

[2] = molecular target: 5-hydroxytryptamine receptor 1D (Homo sapiens, UniProt P28221); test: In vitro binding affinity against cloned mammalian 5-hydroxytryptamine 1D receptor alpha expressed in CHO cells, by using [3H]5-HT as radioligand; assay type: cell-based
Sequence of 5-hydroxytryptamine receptor 1D (P28221 whole entry): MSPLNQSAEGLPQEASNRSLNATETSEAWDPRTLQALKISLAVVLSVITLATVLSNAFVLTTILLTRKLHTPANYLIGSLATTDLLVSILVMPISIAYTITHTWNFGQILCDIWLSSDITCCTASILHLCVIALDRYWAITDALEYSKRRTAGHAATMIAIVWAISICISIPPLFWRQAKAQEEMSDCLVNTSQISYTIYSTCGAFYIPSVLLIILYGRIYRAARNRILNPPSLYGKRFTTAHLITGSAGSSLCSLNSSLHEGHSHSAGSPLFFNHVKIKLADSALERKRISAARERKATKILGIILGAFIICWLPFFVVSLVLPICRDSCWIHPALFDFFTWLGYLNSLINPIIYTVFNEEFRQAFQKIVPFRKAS
Outline: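 Competition binding on CHO-cell membranes (20-60 μg protein) in 50 mM Tris, 5 mM MgCl2, 0.1% ascorbic acid, pH 7.4. Nonspecific binding defined with excess serotonin. 11 drug concentrations, each in duplicate. Incubated 1 h at room temperature, protected from light, then filtered and scintillation counted. IC50 taken from a one-site fit; Ki by Cheng-Prusoff.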

D(2) dopamine receptor [3] = molecular target: T2, D(2) dopamine receptor (Rattus norvegicus, UniProt P61169); test: In vitro binding affinity against cloned mammalian Dopamine receptor D2 expressed in CHO cells using [3H]U-86170 as radioligand; assay type: cell-based; settings: read-out: Ki
T2 sequence (P61169 whole entry): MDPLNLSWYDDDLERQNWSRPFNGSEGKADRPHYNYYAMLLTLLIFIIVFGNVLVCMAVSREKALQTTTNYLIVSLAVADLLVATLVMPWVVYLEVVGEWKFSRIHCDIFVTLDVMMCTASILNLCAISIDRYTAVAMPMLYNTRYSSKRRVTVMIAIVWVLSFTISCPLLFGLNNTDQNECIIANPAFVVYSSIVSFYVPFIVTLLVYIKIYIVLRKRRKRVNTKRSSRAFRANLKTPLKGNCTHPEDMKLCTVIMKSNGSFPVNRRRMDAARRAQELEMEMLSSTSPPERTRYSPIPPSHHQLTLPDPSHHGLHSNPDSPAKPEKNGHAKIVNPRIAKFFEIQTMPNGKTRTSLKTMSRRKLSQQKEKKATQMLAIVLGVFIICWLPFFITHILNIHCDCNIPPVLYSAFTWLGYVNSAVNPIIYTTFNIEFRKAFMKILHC
Outline: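 Membranes from CHO cells (20-60 μg protein) in 20 mM HEPES, 10 mM MgSO4, pH 7.4. Nonspecific binding defined with excess haloperidol. 11 concentrations, each in duplicate. Incubated 1 h at room temperature, then filtered and counted. IC50 from a one-site competition fit, converted to Ki by Cheng-Prusoff.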

Rattus norvegicus [4] = test: The compound was tested in vivo for biochemical effect against the changes in different brain area levels of DOPA in reserpinized rat hemispheres (mainly cortex) at dose of 3.1 micro/kg; Inactive; assay type: functional, organism-based
Outline: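 Male Sprague-Dawley rats (200-300 g) pretreated with reserpine 5 mg/kg sc 18 h before. Injection volume 5 mL/kg, test solutions at neutral pH. DOPA and 5-HTP in limbic system, striatum and hemispheres measured by HPLC with electrochemical detection. Dose-response curves from four to six dose levels (n = 4) per brain area.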

D(2) dopamine receptor [5] = molecular target: T2, D(2) dopamine receptor; test: Binding affinity rat Dopamine receptor D2 expressed in CHO-K1 cells by [3H]U-86170 displacement.; assay type: cell-based
Rattus norvegicus [6] = test: The compound was tested in vivo for biochemical effect against the changes in different brain area levels of 5-HTP in reserpinized rat hemispheres (mainly cortex)at dose 3.1 uM/kg; inactive; assay type: functional, organism-based
Rattus norvegicus [7] = test: The compound was tested in vivo for biochemical effect against the changes in different brain area levels of DOPA in reserpinized rat corpus striatum at dose 50 uM/kg; inactive; assay type: functional, organism-based
Rattus norvegicus [8] = test: In vivo changes in different brain area levels of 5-HTP in reserpinized rat corpus striatum.; assay type: functional
Outline: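 Male Sprague-Dawley rats (200-300 g) pretreated with reserpine 5 mg/kg sc 18 h before. Injection volume 5 mL/kg at neutral pH. Brain-region 5-HTP measured by HPLC with electrochemical detection. Dose-response curves used four to six doses, n = 4.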

Rattus norvegicus [9] = test: The compound was tested in vivo for biochemical effect against the changes in different brain area levels of DOPA in reserpinized rat hemispheres (mainly cortex)at dose 3.1 uM/kg; inactive; assay type: functional, organism-based
Rattus norvegicus [10] = test: The compound was tested in vivo for biochemical effect against the changes in different brain area levels of DOPA in reserpinized rat limbic system at dose 50 uM/kg; inactive; assay type: functional, organism-based
[11] = molecular target: T1, 5-hydroxytryptamine receptor 1B; test: The compound was tested in vitro for binding affinity against cloned mammalian 5-hydroxytryptamine 1D receptor beta expressed in CHO cells, by using [3H]5-HT as radioligand; assay type: cell-based; set-up: concentration or dose not given beside the values; settings: concentration not given here; outline: as §1
[12] = molecular target: D(3) dopamine receptor (Rattus norvegicus) (UniProt P19020); test: The compound was tested in vitro for binding affinity against cloned mammalian Dopamine receptor D3 expressed in CHO cells by, using [3H]spiperone as radioligand; inactive at 10E-6 M; assay type: cell-based
Sequence of D(3) dopamine receptor (Rattus norvegicus) (P19020 whole entry): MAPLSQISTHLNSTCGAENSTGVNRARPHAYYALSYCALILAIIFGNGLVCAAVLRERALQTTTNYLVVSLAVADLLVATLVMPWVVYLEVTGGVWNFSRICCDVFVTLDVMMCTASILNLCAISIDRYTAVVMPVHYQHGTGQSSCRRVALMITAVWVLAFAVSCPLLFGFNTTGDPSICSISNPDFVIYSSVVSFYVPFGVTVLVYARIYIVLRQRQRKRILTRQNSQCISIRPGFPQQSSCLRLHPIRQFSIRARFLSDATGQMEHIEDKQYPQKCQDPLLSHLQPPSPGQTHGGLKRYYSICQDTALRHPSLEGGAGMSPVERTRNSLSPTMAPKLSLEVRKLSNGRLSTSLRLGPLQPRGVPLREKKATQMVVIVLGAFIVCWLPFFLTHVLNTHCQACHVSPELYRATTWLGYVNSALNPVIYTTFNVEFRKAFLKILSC

Sequence of D(3) dopamine receptor (P19020 whole entry): as above

Row | Ki [1] | Ki (D(2) dopamine receptor [5]) | Structure (SMILES) | Ki (D(3) dopamine receptor) | Ki [2] | Ki (D(2) dopamine receptor [3]) | also measured
1 | 11 nM |  | CCCN(CCCc1ccccc1OC)C1CCc2ccc3[nH]cc(C=O)c3c2C1 (configuration not stated) | 84 nM | 3.4 nM | 14 nM | 
2 |  |  | CCCN(CCC)[C@H]1CCc2ccc3[nH]ccc3c2C1 |  |  |  | ED50 (Rattus norvegicus [4]): inactive
3 | 115 nM |  | CCCN(CCCCN1C(=O)CC(C)(C)CC1=O)C1CCc2ccc3[nH]cc(C=O)c3c2C1 (configuration not stated) | 450 nM | 9.8 nM | 136 nM | 
4 | 243 nM | 15 nM | CCCN(CCCOc1cccc(Cl)c1)C1CCc2ccc3[nH]ccc3c2C1 (configuration not stated) | 20 nM | 13 nM |  | 
5 |  |  | CCCN(CCC)C1CCc2ccc3[nH]ccc3c2C1 (configuration not stated) |  | 39 nM |  | 
6 |  |  | CCCN(CC(C)C)[C@@H]1CCc2ccc3[nH]cc(C=O)c3c2C1 | 100 nM | 6.5 nM | 28 nM | 
7 | 228 nM | 32 nM | c1ccc(CCCNCC2CCc3ccc4[nH]ccc4c3C2)cc1 (configuration not stated) | 199 nM | 63 nM |  | ED50 (Rattus norvegicus [6]): inactive; ED50 (Rattus norvegicus [7]): inactive; ED50 (Rattus norvegicus [8]): 34 µmol/kg; ED50 (Rattus norvegicus [9]): inactive; ED50 (Rattus norvegicus [10]): inactive
8 | 11 nM |  | CCCN(CCCc1ccccc1)C1CCc2ccc3[nH]cc(C=O)c3c2C1 (configuration not stated) | 42 nM | 2 nM | 13 nM | 
9 |  | 6.5 nM | CCCN(CCCCN1C(=O)CC(C)(C)CC1=O)[C@@H]1CCc2ccc3[nH]ccc3c2C1 |  |  |  | 
10 |  | 100 nM | c1cc2c3c(ccc2[nH]1)CCC(N1CCCCCC1)C3 (configuration not stated) |  | 340 nM |  | inhibition [11]: < 45%; inhibition [12]: < 45%

Row | Structure (SMILES) | Ki [1] | Ki (D(2) dopamine receptor [5]) | Ki (D(3) dopamine receptor) | Ki [2] | Ki (D(2) dopamine receptor [3]) | also measured
11 | CN(C)[C@@H]1CCc2ccc3[nH]ccc3c2C1 | 228 nM |  | 270 nM |  |  | 
12 | CCCN(CCc1ccccc1)C1CCc2ccc3[nH]ccc3c2C1 (configuration not stated) | 249 nM |  | 18 nM | 7.4 nM | 5.5 nM | 
13 | CCCNC1CCc2ccc3[nH]cc(C=O)c3c2C1 (configuration not stated) | 227 nM |  |  | 27 nM | 60 nM | 
14 | CCCN(C)C1CCc2ccc3[nH]ccc3c2C1 (configuration not stated) |  | 33 nM | 113 nM | 170 nM |  | inhibition [11]: < 45%
15 | CCCN(C)C1CCc2ccc3[nH]cc(C=O)c3c2C1 (configuration not stated) | 109 nM |  | 258 nM | 16 nM | 151 nM | 
